Converted amounts (≈) assume the structure as drawn.
What was measured:
HepG2 cells = test: MTT assay, cytotoxicity on HepG2 cells; assay type: cell-based, human
Method in brief: (§1)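 Cells were grown in RPMI 1640 with 10% FBS and penicillin/streptomycin at 37 °C, 5% CO2, and seeded for 24 hr. They were exposed 6 hr to peptide (1.25–100 µg/ml for IC50; 10 µg/ml for viability). MTT (5 mg/ml stock in PBS) was then added for 4 hr at 37 °C, formazan dissolved in DMSO for 30 min, and A570 read. 5-Fluorouracil served as positive control and DMSO as blank. Triplicates were run; IC50 is the mean ± SD of three experiments.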

HT-29 cells = test: MTT assay, cytotoxicity on HT-29 cells; assay type: cell-based, human
Method in brief: as §1

[1] = MTT assay, 10 µg/ml of each peptide, 6 hr, control = 100

## O=c1[nH]cc(F)c(=O)[nH]1 [5-Fluorouracil]
HepG2 cells; Homo sapiens, HepG2, 6 h, read-out: IC50 cell line HepG2
  IC50: 3.16 µg/mL (≈ 24.3 µM)
HepG2 cells; [1]
  Viability percentage (HepG2), MTT assay: 3.22%
HT-29 cells; Homo sapiens, HT-29, 6 h, read-out: IC50 cell line HT-29
  IC50: 6.08 µg/mL (≈ 46.7 µM)
HT-29 cells; [1]
  Viability percentage (HT-29), MTT assay: 9.28%

— paper PMC5776435 (Iranian Journal of Basic Medical Sciences, 2018)
